Screening data deposited in PubChem by several laboratories.
Rows were chosen to be rich in hits. Some 2% of all compounds tested hit in one or more screens of this group.
RanGTP-Imp inh – inhibitors of RanGTP-importin-beta interaction, primary screen, biochemical, FRET, CFP-Ran, YFP-importin-beta, homogeneous. AID 2216, 2009. inhibition, % (test concentration not listed). cell-free CFP-Ran/YFP-importin-beta FRET ratio. actives 1.1% (n = 300,000);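 active means more than half of the replicate wells show a fall in the fluorescence ratio signal beyond about 16%, limit read from the data, passing the limit was not always enough; inconclusive means exactly half of the replicate wells pass the set limit; inactive means fewer than half of replicates pass the limit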
EBV gp42 block – Epstein-Barr virus gp42 inhibitors, primary screen, biochemical, uHTS, fluorescence polarization. Glycoprotein 42 (Epstein-Barr virus (strain AG876)), Q1HVG2. Fluorescence polarization binding assay, mP read-out. inhibition, % (tested at 21.74 µM). actives 0.42% (n = 220,000). AID 1085, 2008
Runt-CBFb FRET – inhibitors of RUNX1 Runt–CBFb binding, primary screen, biochemical, FRET, Cerulean-Runt, Venus-CBFb, uHTS; Cerulean-Runt/Venus-CBFb FRET ratio 530/480, 1 h; inhibition, % at 20 µM; actives 0.46% (n = 220,000); AID 1496, 2009;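 active means inhibition over about 50% at 20 µM in the single-dose screen, limit read from the data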
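Measured by: fluorescence energy transfer, 422 nm excitation, 530/480 nm emission; test system: Cerulean-tagged RUNX1 Runt domain (FRET donor) fusion protein; buffer or medium: Tris pH 7.5 buffer with BSA; compound: one dose, 20 µM compound, 1% DMSO; times: two 1 h room-temperature incubations shielded from light; benchmarks: unlabeled CBFb 5 µM, positive control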
Runt-SMMHC FRET – inhibitors of RUNX1 Runt–CBFb-SMMHC binding, primary screen, biochemical, FRET, Cerulean-Runt, Venus-CBFb-SMMHC, uHTS; Runt-related transcription factor 1 (Homo sapiens) + Core-binding factor subunit beta …; Cerulean-Runt/Venus-CBFb-SMMHC FRET ratio 530/480, 1 h; inhibition, % at 20 µM; actives 0.74% (n = 220,000); AID 1434, 2008;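 active means mean inhibition across duplicate retests at 20 µM reaching about 50%, limit read from the data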;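 further: inhibitors lower the FRET ratio by blocking Runt binding to CBFb-SMMHC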
PKD1 inh – inhibitors of human PKD1 kinase, biochemical, fluorescence polarization; Serine/threonine-protein kinase D1 (Homo sapiens), Q15139; PKD1 kinase fluorescence polarization assay; inhibition, % (test concentration not listed); actives 0.056% (n = 200,000); AID 797, 2007
MEX-5 binding – MEX-5 zinc finger RNA-binding disruptors – biochemical, C. elegans, fluorescence polarization, MLPCN library, primary screen. Zinc finger protein mex-5 (Caenorhabditis elegans), Q9XUB2. MEX-5/FITC-TCR2 RNA binding; hits give low values. activity score (negative = inhibition of binding), % at 10 µM. actives 0.38% (n = 300,000);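 active means inhibition past about -25% in most replicates, and total fluorescence under double the plate's negative control median, limit read from the data; inconclusive means replicates evenly split on the limit, or fluorescence at least double controls; inactive means too little inhibition in most replicates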
A number is an active result; . = inactive; ? = inconclusive; / = no result given. Unless noted, no stated cut-off is given here; in the data, active means inhibition above about 50%; inactive means the rest.

SMILES | RanGTP-Imp inh | EBV gp42 block | Runt-CBFb FRET | Runt-SMMHC FRET | PKD1 inh | MEX-5 binding
COCCN1CCN(C(=O)C2CCC(=O)N(CCc3ccccc3)C2)CC1 (stereo not drawn) | . | / | / | / | / | .
Cc1c(CCC(=O)O)c(=O)oc2cc3occ(C(C)(C)C)c3cc12 | . | . | . | . | / | .
CCN(CC)Cc1c(O)ccc2cc(-c3nc4ccccc4n3C)c(=O)oc12 | 132 | / | / | / | / | .
O=C1C(Cl)=C(Nc2ccccc2O)C(=O)N1c1ccccc1 | . | . | . | . | . | -31.2
N=c1c(S(=O)(=O)c2ccc(Br)cc2)cc2c(=O)n3ccccc3nc2n1C1CCCC1 | 69 | / | / | / | / | .
CSc1ccccc1C(=O)NCc1ccc(F)cc1 | . | . | . | . | 74 | .
O=C(c1cc(C(=O)N2CCOCC2)c2nc3ccccc3n2c1)c1cc(Cl)cc(Cl)c1O | . | . | . | . | / | .
COC(=O)c1cc2n3ccccc3c(C)c(-c3ccccc3)c-2c1C(=O)OC | . | 103.5 | . | . | . | ?
O=C(NCc1cccnc1)c1cc2ccccc2oc1=O | ? | . | . | . | . | .
COc1ccc(C(=O)NC(=S)Nc2ccc3[nH]c(=O)[nH]c3c2)c(OC)c1 | . | / | / | / | / | .
Cc1ccc(OCC(=O)Nc2cccc(S(=O)(=O)N3CCCCCC3)c2)c([N+](=O)[O-])n1 | . | . | . | . | . | .
COCCNC(=O)c1cc2c(=O)n3cccc(C)c3nc2n(Cc2ccncc2)c1=N | 192 | . | . | . | . | .
O=C(Nc1c(C(=O)N2CCOCC2)cnn1-c1ccccc1)c1cccc(F)c1 | . | / | / | / | / | .
CSCC(C)N1CCC(n2nccc2NC(=O)CCCc2ccccc2)CC1 (stereo not drawn) | . | / | / | / | / | -64
CC(=O)Nc1ccc(Nc2c3c4c(cccc4n(C)c2=O)C(=O)c2ccccc2-3)cc1 | . | 141 | . | . | . | .
CN1C(N)=NC(=O)/C1=C/c1ccccc1F | 31 | . | . | . | . | .
C=Cc1ccc2c(c1)N(C)C(=C)S2 | . | . | . | . | . | .
COC(=O)c1ccc(C(=O)Nc2ccc(C(C)C)cc2N)cc1 | . | . | . | . | . | .
CC1=CC2=NC(=O)/C(=C\c3cn(C)c4ccccc34)C(=N)N2O1 | 50.4 | . | . | 87.0 | . | .
Cc1nc2nc(C)c(NS(=O)(=O)c3ccc(Cl)s3)c(=O)n2[nH]1 | . | / | / | / | / | .
Cc1cc(C(=O)CN2C(=O)c3ccccc3C2=O)c(C)n1Cc1cccs1 | . | . | . | . | . | .
COc1ccc(/C=C(\C#N)c2nc3ccc(C)cc3[nH]2)cc1Oc1ccc(C(F)(F)F)cc1[N+](=O)[O-] | . | . | . | . | . | -58
CN1CCN(NC(=O)c2cc(-c3ccc(Br)s3)nc3ccccc23)CC1 | ? | / | / | / | / | .
Cc1ccc2nc3c(cc(C(=O)NCc4ccco4)c(=N)n3Cc3ccco3)c(=O)n2c1 | 89.0 | . | / | / | . | .
CN(C)C1=NC(=O)/C(=C/c2ccc(-c3ccc(S(N)(=O)=O)cc3)o2)S1 | . | / | / | / | / | -29
SMILES | RanGTP-Imp inh | EBV gp42 block | Runt-CBFb FRET | Runt-SMMHC FRET | PKD1 inh | MEX-5 binding
N=c1c(C(=O)NCCN2CCOCC2)cc2c(=O)n3ccccc3nc2n1Cc1ccc(F)cc1 | 127 | / | / | / | / | .
CS(=O)(=O)Nc1cccc(C2=NN(C(=O)c3cccc([N+](=O)[O-])c3)C(c3cccs3)C2)c1 (stereo not drawn) | . | / | / | / | / | .
O=C(O)c1ccc(Nc2ncc([N+](=O)[O-])cc2[N+](=O)[O-])cc1 | . | . | . | . | . | .
COC(=O)c1c(C#N)c(N)nc2c1CCC2 | 66 | . | 96 | 62 | . | .
CCC(COC(C)=O)Nc1nc2c([nH]1)c(=O)n(C)c(=O)n2C (stereo not drawn) | . | . | . | . | / | .
C/C(=N\NC(=O)c1cccc(O)c1)c1ccc(NC(=O)Cc2ccccc2)cc1 | . | / | / | / | / | .
